Assay outcomes (PubChem)
TNAP act hiacc: activators of human TNAP at high phosphate acceptor concentration; activation factor at 20 µM; 200,000 tested, under 10 active; AID 1136; purified TNAP, CDP-star luminescence, 1 M DEA, 30 min; stronger effect = higher value; 0 = EDTA background, 1 = DMSO-only activity;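 active = activation factor at least 2 at 20 µM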
Target sequence (P05186 whole entry, looked up): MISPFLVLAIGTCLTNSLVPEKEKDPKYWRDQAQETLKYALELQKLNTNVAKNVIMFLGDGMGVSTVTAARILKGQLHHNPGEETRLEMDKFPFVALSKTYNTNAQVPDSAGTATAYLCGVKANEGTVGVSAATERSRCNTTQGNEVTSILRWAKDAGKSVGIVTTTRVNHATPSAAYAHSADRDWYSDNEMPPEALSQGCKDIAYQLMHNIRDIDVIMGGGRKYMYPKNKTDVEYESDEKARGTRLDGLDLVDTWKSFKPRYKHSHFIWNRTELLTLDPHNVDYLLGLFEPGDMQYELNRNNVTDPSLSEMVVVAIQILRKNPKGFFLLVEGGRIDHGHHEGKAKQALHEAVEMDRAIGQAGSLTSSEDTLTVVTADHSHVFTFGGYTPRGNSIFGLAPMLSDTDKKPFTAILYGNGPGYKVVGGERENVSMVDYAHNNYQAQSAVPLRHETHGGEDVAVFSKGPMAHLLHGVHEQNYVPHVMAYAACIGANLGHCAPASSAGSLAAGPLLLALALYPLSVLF
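Test system – human TNAP · Doses – 20 µM single point · Incubation – 30 min, room temperature · Signal – luminescent substrate turnover signal · Read-out basis – activation factor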
TNAP inh hi DEA: inhibitors of human TNAP at high phosphate acceptor concentration; purified TNAP, CDP-star luminescence, 1 M DEA; inhibition, % at 20 µM; actives 0.03% (n = 200,000); AID 1135;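 active = over 50% inhibition of tissue-nonspecific alkaline phosphatase at 20 µM in the single-dose screen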;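 also: plate controls were DMSO wells for no effect and EDTA-quenched wells as full inhibition for full effect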
Arbovirus inh: blocks arbovirus infection; arbovirus infection cell-based antiviral screen; actives 0.37% (n = 200,000); inhibition, % at 10 µM; in the data active = inhibition above about 30%
TNAP inh no acc: inhibitors of human TNAP without phosphate acceptor | P05186 | purified TNAP, CDP-star luminescence, 30 min | inhibition, % at 20 µM | actives 0.26% (n = 200,000);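 active = tissue-nonspecific alkaline phosphatase inhibition above about 50% at 20 µM in the single-dose screen, limit read from the data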;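 also: 0% = DMSO negative control and 100% = EDTA positive control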
PKD1 kinase inh: blocks activity of human protein kinase D1. PKD1 kinase fluorescence polarization assay. actives 0.056% (n = 200,000). Q15139. inhibition, % (no concentration beside the values); in the data active = inhibition above about 50%
Active calls of the source: *. Hits are enriched below; roughly 0.73% of the tested compounds scored in any of these assays.

Results for O=C(NNC(=O)c1cc2cc(Br)ccc2oc1=O)c1ccc(O)cc1 ?
TNAP act hiacc: 0.9; TNAP inh hi DEA: 8; Arbovirus inh: 3; TNAP inh no acc: 82*; PKD1 kinase inh: -9

How did CCOc1ccc(S(=O)(=O)N2CCN(c3ccccc3OC)CC2)c2cccnc12 do in these assays?
TNAP act hiacc: 1; TNAP inh hi DEA: -4; Arbovirus inh: 34*; TNAP inh no acc: -9; PKD1 kinase inh: -2

What do the screens show for `CSc1ccc(CN(C)CC(=O)Nc2cccc(Br)c2)cc1`?
TNAP act hiacc: 1; TNAP inh hi DEA: -2; Arbovirus inh: 15; TNAP inh no acc: -13; PKD1 kinase inh: -8

How did CCCOc1cccc(NC(=O)OC2CCN(C)CC2)c1 do in these assays?
TNAP act hiacc: 1; TNAP inh hi DEA: -2; Arbovirus inh: -26; TNAP inh no acc: -7; PKD1 kinase inh: 0

What do the screens show for `COc1cc(/C=N/NC(=O)c2cc(-c3cccn3C)n[nH]2)cc(OC)c1OC`?
TNAP act hiacc: 0.9; TNAP inh hi DEA: 9; Arbovirus inh: -7; TNAP inh no acc: 91*; PKD1 kinase inh: -20

Results for Fc1ccc(CSc2nc3ncccc3[nH]2)cc1 ?
TNAP act hiacc: 1.1; TNAP inh hi DEA: -5; Arbovirus inh: -5; TNAP inh no acc: -18; PKD1 kinase inh: -7

How did COc1ccccc1NC(=S)NCCSc1ccc(C)cc1 do in these assays?
TNAP act hiacc: 1; TNAP inh hi DEA: -2; Arbovirus inh: 34*; TNAP inh no acc: -18; PKD1 kinase inh: 0

Results for COc1ccc2nc(C)cc(SCC(=O)N/N=C/c3ccc(O)c(O)c3)c2c1 ?
TNAP act hiacc: 0.8; TNAP inh hi DEA: 20; Arbovirus inh: -12; TNAP inh no acc: 76*; PKD1 kinase inh: 0

What do the screens show for `Cc1cc(SCC(=O)N/N=C/c2ccc(O)c(O)c2)c(C)cc1Br`?
TNAP act hiacc: 0.9; TNAP inh hi DEA: 12; Arbovirus inh: 0; TNAP inh no acc: 50*; PKD1 kinase inh: -4

What do the screens show for `O=C1C2=C(C(c3ccccc3)=NCCN2)C(c2cccc([N+](=O)[O-])c2)N1c1ccccc1` (stereo unspecified)?
TNAP act hiacc: 0.9; TNAP inh hi DEA: 6; Arbovirus inh: 1; TNAP inh no acc: 16; PKD1 kinase inh: -2

How did NS(=O)(=O)c1ccc(NC(=O)COC(=O)COc2ccccc2)cc1 do in these assays?
TNAP act hiacc: 1; TNAP inh hi DEA: 2; Arbovirus inh: 3; TNAP inh no acc: -3; PKD1 kinase inh: 4

How did COc1cccc2c(SCC(=O)N/N=C/c3ccccc3)cc(C)nc12 do in these assays?
TNAP act hiacc: 1; TNAP inh hi DEA: -3; Arbovirus inh: 13; TNAP inh no acc: -10; PKD1 kinase inh: 1

What do the screens show for `CC(=O)Nc1ccc(Nc2nc(C)c([N+](=O)[O-])c(Nc3ccc(NC(C)=O)cc3)n2)cc1`?
TNAP act hiacc: 1; TNAP inh hi DEA: 4; Arbovirus inh: 19; TNAP inh no acc: 18; PKD1 kinase inh: -2

Results for Nc1ncnc2nc(SCC(=O)N3CCN(c4ccccc4)CC3)[nH]c12 ?
TNAP act hiacc: 1; TNAP inh hi DEA: 1; Arbovirus inh: 9; TNAP inh no acc: 62*; PKD1 kinase inh: 1

Results for CC1Cc2ccccc2N1C(=O)CSC1=NCCS1 (stereo unspecified) ?
TNAP act hiacc: 1; TNAP inh hi DEA: -3; Arbovirus inh: 0; TNAP inh no acc: -24; PKD1 kinase inh: -12

What do the screens show for `CCC1=NN2C(=N)/C(=C\c3cccn3-c3c(C)cccc3C)C(=O)N=C2S1`?
TNAP act hiacc: 1.1; TNAP inh hi DEA: -5; Arbovirus inh: 31*; TNAP inh no acc: -23; PKD1 kinase inh: 1

Results for CC1C(=O)NN=C1C(=O)N/N=C/c1ccco1 (stereo unspecified) ?
TNAP act hiacc: 1.1; TNAP inh hi DEA: -7; Arbovirus inh: 10; TNAP inh no acc: -42; PKD1 kinase inh: -5

Results for Cc1cc(/C=c2\sc3nc4ccccc4n3c2=O)c(C)n1-c1ccc(C(=O)O)cc1 ?
TNAP act hiacc: 1; TNAP inh hi DEA: 3; Arbovirus inh: 37*; TNAP inh no acc: 7; PKD1 kinase inh: -4

Results for Cc1csc(NC(=O)c2c(O)c3c(n(CC(C)C)c2=O)CCCC3)n1 ?
TNAP act hiacc: 1; TNAP inh hi DEA: 4; Arbovirus inh: 55*; TNAP inh no acc: 0; PKD1 kinase inh: -6

Results for COc1ccc(-n2cccc2/C=C2\C(=N)N3N=C(c4ccco4)SC3=NC2=O)cc1 ?
TNAP act hiacc: 0.9; TNAP inh hi DEA: 13; Arbovirus inh: 39*; TNAP inh no acc: 8; PKD1 kinase inh: -2
